Experimental findings from ChEMBL document CHEMBL2311397, “Design and synthesis of cyclopropylamide analogues of combretastatin-A4 as novel microtubule-stabilizing agents” (J Med Chem, 2013) are described below.

Molecules are shown by their SMILES.

The target in one data set is Tubulin. Description: (§1) Activation of tubulin (unknown origin) polymerization. In kind it is protein-complex assay, Homo sapiens. In a few lines:
(§2)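 Purified brain tubulin (kit), final 3.0 mg/mL, in 80.0 mM PIPES sesquisodium pH 6.9, 2.0 mM MgCl2, 0.5 mM EGTA, 1 mM GTP, 10.2% glycerol; components prewarmed to 37 °C, reaction started by adding tubulin. A340 read each minute for 1 h. Single-point % stimulation used 10 μM compound; EC50 from 3.75, 7.5, 15, 30, 60 μM.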

Data set [1] deals with T1, Tubulin (Homo sapiens) (UniProt P68371+Q9H4B7+P0DPH7+P68366+Q13509+Q71U36+P04350+Q3ZCM7+P07437+P68363+Q9BQE3+Q6PEY2+Q13885+Q9BVA1+Q9BUF5). Description: Activation of tubulin (unknown origin) polymerization at 10 uM. In kind it is protein-complex assay. The method in brief: as §2
Data set [2] has as its system A549. Description: Cytotoxicity against paclitaxel-resistant human A549 cells after 48 hrs by MTT assay. In kind it is functional, cell-based. As to conditions: A549, 48 h. In a few lines:
(§3)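 Log-phase cells (40000–50000 cells/mL) grown in DMEM with 10% fetal calf serum (5% CO2, 37 °C) and exposed 48 h to five concentrations, 3–5 replicates. Read-out was MTT with absorbance at 570 nm; IC50 reported as mean ± SD of three independent experiments. Resistant A549 and HeLa sublines were made by stepwise paclitaxel selection; resistance index = IC50(resistant)/IC50(sensitive).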

The next data set relates to K562. Description: Cytotoxicity against human K562 cells after 48 hrs by MTT assay. The data set is classed as functional, cell-based. The method in brief:
as §3
(Tetrazolium assays rely on reduction of a dye to a coloured formazan, in cell work by metabolically active cells.)

Data set [3] in a line: Cytotoxicity against human QGY cells after 48 hrs by MTT assay. In kind it is functional, cell-based. The method in brief:
as §3

Another data set relates to SW480. The data set is described as follows: Cytotoxicity against human SW480 cells after 48 hrs by MTT assay. The data set is classed as functional, cell-based. The method in brief: as §3
The test system of data set [4] is A549. Description: Cytotoxicity against human A549 cells after 48 hrs by MTT assay. In kind it is functional, cell-based. The method in brief: as §3
Another data set has as its system Mus musculus. The data set is described as follows: Toxicity in human A549 cells xenografted BALB/c nude mouse assessed as change in body weight at 30 mg/kg, ig. The data set is classed as organism-based. More on the design: dose 30 mg/kg, route intragastric. To be noted: in vivo, po. The method in brief: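 Male BALB/c nude mice, 5 weeks old (18–20 g), implanted subcutaneously in the right armpit with A549 tumor fragments (3 mm3). On day 13, at 100–200 mm3, daily intragastric dosing began: 100 or 500 mg/kg test compound, or 30 mg/kg paclitaxel, in Tween-80 diluted with saline. Vehicle given ip. Tumor volume and body weight followed; n = 6; inhibition rate at day 16.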

A further data set concerns HeLa. The data set is described as follows: Cytotoxicity against human HeLa cells after 48 hrs by MTT assay. In kind it is functional, cell-based. The method in brief:
as §3

Data set [5] deals with T1, Tubulin (Homo sapiens). The data set is described as §1. In kind it is protein-complex assay. The method in brief: as §2

`CC(=O)O[C@H]1C(=O)[C@@]2(C)[C@H]([C@H](OC(=O)c3ccccc3)[C@]3(O)C[C@H](OC(=O)[C@H](O)[C@@H](NC(=O)c4ccccc4)c4ccccc4)C(C)=C1C3(C)C)[C@]1(OC(C)=O)CO[C@@H]1C[C@@H]2O` [PACLITAXEL]: at Tubulin, the EC50 was found to be 1.23 µM. For the same compound, the Activity at Tubulin (Homo sapiens) [1] is 245%; in the data set with Mus musculus, “Toxic”. The 50% inhibitory concentration (IC50) with A549 [2] came to 1.04 µM; in the data set with K562 (Homo sapiens, K562, 48 h) it was 0.0157 µM; in data set [3] (Homo sapiens, QGY, 48 h) it was 0.0113 µM; with SW480 (Homo sapiens, SW480, 48 h) it was 0.0121 µM; in the data set with A549 [4] (Homo sapiens, A549, 48 h), 0.0082 µM.
On Tubulin (Homo sapiens) [1], `CCOC(=O)C1(C(=O)Nc2ccccc2)CC1c1cc(OC)c(OC)c(OC)c1` (cis isomer) showed an Activity of 23.2%.
In turn, `CCOC(=O)[C@]1(C(=O)Nc2ccccc2Cl)C[C@H]1c1cc(OC)c(OC)c(OC)c1` gave an EC50 on Tubulin of 16.9 µM. Besides, at Tubulin (Homo sapiens) [1], the Activity turned out to be 28.6%. Further, the IC50 amounted to 20.7 µM with K562 (Homo sapiens, K562, 48 h); 28 µM in data set [3] (Homo sapiens, QGY, 48 h); 25.6 µM with SW480 (Homo sapiens, SW480, 48 h); 42.4 µM with HeLa (Homo sapiens, HeLa, 48 h); 13.4 µM in the data set with A549 [4] (Homo sapiens, A549, 48 h).
With `CCOC(=O)C1(C(=O)NCc2ccc(OC)cc2)CC1c1cc(OC)c(OC)c(OC)c1` (trans isomer), on Tubulin (Homo sapiens) [1], the Activity turned out to be 50%.
On the same count and under the same terms, the figure for `CCOC(=O)C1(C(=O)Nc2ccc(F)cc2)CC1c1cc(OC)c(OC)c(OC)c1` (trans isomer) [listing 1 of 2 here] is 7.9%; for `CCOC(=O)C1(C(=O)NCCc2ccc(F)cc2)CC1c1cc(OC)c(OC)c(OC)c1` (cis isomer) it is 40.8%.
In the case of `CCOC(=O)C1(C(=O)Nc2ccc(F)cc2)CC1c1cc(OC)c(OC)c(OC)c1` (trans isomer) [listing 2 of 2 here], the IC50 is over 100 µM with K562 (k562); 36.1 µM in data set [3] (qgy); 42 µM in the data set on SW480 (sw480); 36.8 µM with HeLa (hela); 28 µM in the data set with A549 [4] (a549).
For the compound `CCOC(=O)[C@]1(C(=O)NCc2ccc(C)cc2)C[C@H]1c1cc(OC)c(OC)c(OC)c1`, the Activity entry on Tubulin (Homo sapiens) [5] was “Dose-dependent effect”; at Tubulin (Homo sapiens) [1] it was 79.3%. Further, the EC50 on Tubulin was 5.83 µM. Further, the half-inhibitory concentration (IC50) with K562 (Homo sapiens, K562, 48 h) is over 100 µM; in data set [3] (Homo sapiens, QGY, 48 h) it was 32.1 µM; with SW480 (Homo sapiens, SW480, 48 h) it was 36.4 µM; in the data set with HeLa (Homo sapiens, HeLa, 48 h), 28.5 µM; with A549 [4] (Homo sapiens, A549, 48 h) it was 13.3 µM.
For `COc1cc([C@@H]2C[C@@]2(CO)C(=O)NCc2ccc(C)cc2)cc(OC)c1OC`, the IC50 in the data set with K562 (Homo sapiens, K562, 48 h) is over 100 µM; in data set [3] (Homo sapiens, QGY, 48 h), 58.7 µM; in the data set with SW480 (Homo sapiens, SW480, 48 h), 76.3 µM; in the data set on HeLa (Homo sapiens, HeLa, 48 h), 41.2 µM; in the data set on A549 [4] (Homo sapiens, A549, 48 h), 46.3 µM.
For `CCOC(=O)C1(C(=O)Nc2ccc(OC)cc2)CC1c1cc(OC)c(OC)c(OC)c1` (cis isomer) the same measures were over 100 µM, 86.1 µM, 66.3 µM, 81.6 µM and 61.4 µM.
Take `CCOC(=O)C1(C(=O)NCCc2cccc(F)c2)CC1c1cc(OC)c(OC)c(OC)c1` (cis isomer): the IC50 in the data set on K562 (Homo sapiens, K562, 48 h) came out at 76.1 µM; in data set [3] (qgy), 39.9 µM; in the data set with SW480 (sw480), 35.5 µM; with HeLa (hela), 28.1 µM; in the data set with A549 [4] (Homo sapiens, A549, 48 h) it was 52.3 µM.
For the compound `CCOC(=O)C1(C(=O)Nc2ccc(F)cc2)CC1c1cc(OC)c(OC)c(OC)c1` (cis isomer), the IC50 in the data set with K562 (Homo sapiens, K562, 48 h) came to 63.7 µM; in data set [3] (qgy), 79.1 µM; in the data set on SW480 (Homo sapiens, SW480, 48 h), 46.7 µM; with HeLa (Homo sapiens, HeLa, 48 h), 62.4 µM; in the data set with A549 [4] (Homo sapiens, A549, 48 h) it was 22.4 µM.

Usually EC50 stands for the concentration at which the effect is half-maximal. A high value points to a need for much substance. One may read the IC50 as the concentration that inhibits the measured activity by half. A higher IC50 goes with a need for much substance.
